Measurements reported in ChEMBL document CHEMBL1157362, “Pharmacokinetics of the anti-human immunodeficiency virus agent 1-(beta-D-dioxolane)thymine in rhesus monkeys” (Antimicrob Agents Chemother, 2007).

Experiments:
Rhesus monkey [1] = test: Drug elimination in rhesus monkey assessed as beta-dioxolane-thymine-glucuronide elimination at 33.3 mg/kg, iv; format: ADME, organism-based, Macaca mulatta; design: dose 33.3 mg/kg, route intravenous; conditions: in vivo
Outline: (§1)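 Glucuronide was estimated indirectly in 0–8 h urine after a 33.3 mg/kg i.v. or oral dose. Urine was treated with β-glucuronidase (500 U/ml, freshly prepared) in acetate/phosphate buffer pH 5.8 for 12 h at 37°C. Untreated urine served as the parallel sample. Glucuronide was taken as the difference in parent drug between the two samples by HPLC-UV. Its presence was screened by ESI MS/MS.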

[2] = Biodistribution in rhesus monkey urine assessed as dose recovered unchanged at 33.3 mg/kg, iv after 8 hrs; format: ADME, organism-based, Macaca mulatta; design: dose 33.3 mg/kg, route intravenous; conditions: read-out: Drug uptake
Outline: (§2)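 Monkeys were catheterized and dosed with 33.3 mg/kg by i.v. or oral route under anesthesia. Urine was collected in intervals over 0–8 h. Untreated urine was incubated 12 h at 37°C in acetate/phosphate buffer pH 5.8 and spiked with AZT internal standard. Unchanged drug was quantified by HPLC-UV at 266 nm against urine standard curves of 0.1–100 µg/ml.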

[3] = Renal clearance in rhesus monkey at 33.3 mg/kg, iv; format: ADME, organism-based, Macaca mulatta, Kidney; design: dose 33.3 mg/kg, route intravenous; conditions: in vivo, read-out: CL_renal (converted)
Outline: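 Renal clearance was derived by fitting 0–8 h urinary excretion (HPLC-UV) to dXu/dt = Clrenal x Cp. Cp was the serum concentration predicted by the two-compartment serum fit, and the urine fit was unweighted. Dose was 33.3 mg/kg.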

[4] = Oral bioavailability in rhesus monkey at 33.3 mg/kg; format: ADME, organism-based, Macaca mulatta; conditions: in vivo
Outline: (§3)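 Rhesus monkeys (three) got a single 33.3 mg/kg dose orally by gastric intubation in water, then i.v. in saline after a washout of at least 4 weeks. Animals were under ketamine/Telazol anesthesia. Femoral-vein blood was drawn at 0–24 h. Serum was acetonitrile-extracted with AZT internal standard and assayed by HPLC-UV at 266 nm. Parameters came from a simultaneous two-compartment fit weighted 1/(predicted)2. F was from AUCoral = F x AUCi.v.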

[5] = Drug level in rhesus monkey cerebrospinal fluid at 33.3 mg/kg, iv after 1 hr; format: ADME, organism-based, Macaca mulatta; design: dose 33.3 mg/kg, route intravenous; conditions: read-out: Drug uptake
Outline: (§4)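 Cerebrospinal fluid was drawn by cisternal or lumbar tap 1 and 2 h after a 33.3 mg/kg i.v. or oral dose in anesthetized rhesus monkeys. Samples were kept frozen at –70°C. AZT internal standard was added, and the sample was injected directly for HPLC-UV at 266 nm against water-based standards of 0.1–25 µg/ml.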

[6] = AUC in rhesus monkey at 33.3 mg/kg, iv; format: ADME, organism-based, Macaca mulatta; design: dose 33.3 mg/kg, route intravenous; conditions: plasma; outline: as §3
[7] = Tmax in rhesus monkey at 33.3 mg/kg, po; format: ADME, organism-based, Macaca mulatta; design: dose 33.3 mg/kg, route oral; conditions: in vivo
Outline: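 Oral gastric-intubation dose of 33.3 mg/kg in water given to rhesus monkeys under ketamine/Telazol anesthesia. Serial femoral-vein serum was sampled from 0.25 to 24 h and assayed by reverse-phase HPLC-UV at 266 nm. Time of peak was taken from a two-compartment model fitted with an absorption lag.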

[8] = Ratio of drug level in cerebrospinal fluid to plasma of rhesus monkey at 33.3 mg/kg, iv after 1 hr; format: ADME, organism-based, Macaca mulatta, CSF/Plasma; design: dose 33.3 mg/kg, route intravenous
Outline: (§5)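 CSF was taken by cisternal or lumbar tap at 1 and 2 h after a 33.3 mg/kg i.v. or oral dose, along with femoral-vein serum. Both were quantified by HPLC-UV at 266 nm with AZT internal standard. The ratio was CSF concentration divided by serum concentration at the same time.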

[9] = Terminal phase half life in rhesus monkey at 33.3 mg/kg, iv; format: ADME, organism-based, Macaca mulatta; design: dose 33.3 mg/kg, route intravenous; conditions: in vivo; outline: as §3
[10] = Systemic clearance in rhesus monkey at 33.3 mg/kg, iv; format: ADME, organism-based, Macaca mulatta; design: dose 33.3 mg/kg, route intravenous; conditions: in vivo; outline: as §3
[11] = Volume of distribution at steady state in rhesus monkey at 33.3 mg/kg, iv; format: ADME, organism-based, Macaca mulatta; design: dose 33.3 mg/kg, route intravenous; conditions: in vivo, read-out: Vdss; outline: as §3
[12] = Ratio of drug level in cerebrospinal fluid to plasma of rhesus monkey at 33.3 mg/kg, po after 1 hr; format: ADME, organism-based, Macaca mulatta, CSF/Plasma; design: dose 33.3 mg/kg, route oral; outline: as §5
[13] = Cmax in rhesus monkey at 33.3 mg/kg, po; format: ADME, organism-based, Macaca mulatta; design: dose 33.3 mg/kg, route oral; conditions: in vivo; outline: as §3
[14] = Drug level in rhesus monkey cerebrospinal fluid at 33.3 mg/kg, po after 2 hrs; format: ADME, organism-based, Macaca mulatta; design: dose 33.3 mg/kg, route oral; conditions: read-out: Drug uptake; outline: as §4
[15] = Ratio of drug level in cerebrospinal fluid to plasma of rhesus monkey at 33.3 mg/kg, iv after 2 hrs; format: ADME, organism-based, Macaca mulatta, CSF/Plasma; design: dose 33.3 mg/kg, route intravenous; outline: as §5
[16] = Mean residence time in rhesus monkey at 33.3 mg/kg, iv; format: ADME, organism-based, Macaca mulatta; design: dose 33.3 mg/kg, route intravenous; conditions: in vivo; outline: as §3
[17] = Mean residence time in rhesus monkey at 33.3 mg/kg, po; format: ADME, organism-based, Macaca mulatta; design: dose 33.3 mg/kg, route oral; conditions: in vivo; outline: as §3
Rhesus monkey [18] = test: Tlag in rhesus monkey at 33.3 mg/kg, po; conditions: in vivo
[19] = Drug level in rhesus monkey cerebrospinal fluid at 33.3 mg/kg, iv after 2 hrs; format: ADME, organism-based, Macaca mulatta; design: dose 33.3 mg/kg, route intravenous; conditions: read-out: Drug uptake; outline: as §4
Rhesus monkey [20] = test: Drug elimination in rhesus monkey assessed as beta-dioxolane-thymine-glucuronide elimination at 33.3 mg/kg, po; format: ADME, organism-based, Macaca mulatta; design: dose 33.3 mg/kg, route oral; conditions: in vivo; outline: as §1
[21] = Ratio of drug level in cerebrospinal fluid to plasma of rhesus monkey at 33.3 mg/kg, po after 2 hrs; format: ADME, organism-based, Macaca mulatta, CSF/Plasma; design: dose 33.3 mg/kg, route oral; outline: as §5
[22] = Central volume of distribution in rhesus monkey at 33.3 mg/kg, iv; format: ADME, organism-based, Macaca mulatta; design: dose 33.3 mg/kg, route intravenous; conditions: in vivo, read-out: Vc; outline: as §3
[23] = Biodistribution in rhesus monkey urine assessed as dose recovered unchanged at 33.3 mg/kg, po after 8 hrs; format: ADME, organism-based, Macaca mulatta; design: dose 33.3 mg/kg, route oral; conditions: read-out: Drug uptake; outline: as §2
[24] = Drug level in rhesus monkey cerebrospinal fluid at 33.3 mg/kg, po after 1 hr; format: ADME, organism-based, Macaca mulatta; design: dose 33.3 mg/kg, route oral; conditions: read-out: Drug uptake; outline: as §4
[25] = AUC in rhesus monkey at 33.3 mg/kg, po; format: ADME, organism-based, Macaca mulatta; design: dose 33.3 mg/kg, route oral; conditions: plasma; outline: as §3
[26] = Cmax in rhesus monkey; format: ADME, organism-based, Macaca mulatta; conditions: in vivo
[27] = Terminal phase half life in rhesus monkey; format: ADME, organism-based, Macaca mulatta; conditions: in vivo
[28] = Central volume of distribution in rhesus monkey; format: ADME, organism-based, Macaca mulatta; conditions: in vivo, read-out: Vc
[29] = Oral bioavailability in rhesus monkey; format: ADME, organism-based, Macaca mulatta; conditions: in vivo
Rhesus monkey [30] = test: AUC in rhesus monkey; format: ADME, organism-based, Macaca mulatta, Plasma; conditions: in vivo
[31] = Volume of distribution at steady state in rhesus monkey; format: ADME, organism-based, Macaca mulatta; conditions: in vivo, read-out: Vdss
[32] = Oral bioavailability in mouse; format: ADME, organism-based; conditions: in vivo
[33] = Oral bioavailability in cynomolgus monkey; format: ADME, organism-based, Macaca fascicularis; conditions: in vivo
[34] = Oral bioavailability in rhesus monkey at 60 mg/kg; format: ADME, organism-based, Macaca mulatta; conditions: in vivo
[35] = Oral bioavailability in human; format: ADME, organism-based; conditions: in vivo
[36] = Drug elimination in monkey urine after 30 days; format: ADME, organism-based, Macaca mulatta; conditions: rhesus monkey, Activity

Cc1cn([C@H]2CO[C@@H](CO)O2)c(=O)[nH]c1=O
Drug uptake (Rhesus monkey [1]): 4%
dose excreted at 8 h [2]: 40%
CL renal [3]: 3 mL/min/kg
bioavailability [4]: 95%
concentration at 1 h [5]: 7.8 µM
AUC [6]: 416 µM·h
Tmax [7]: 0.5 h
Kp at 1 h [8]: 0.09
half-life [9]: 2.16 h
clearance [10]: 6 mL/min/kg
Vd [11]: 1.02 L/kg
Kp at 1 h [12]: 0.05
Cmax [13]: 105 µM
concentration at 2 h [14]: 4.2 µM
Kp at 2 h [15]: 0.18
MRT [16]: 2.88 h
MRT [17]: 3.26 h
Tlag (Rhesus monkey [18]): 0.51 h
concentration at 2 h [19]: 12.3 µM
Drug uptake (Rhesus monkey [20]): 8%
Kp at 2 h [21]: 0.06
Vd [22]: 0.52 L/kg
dose excreted at 8 h [23]: 48%
concentration at 1 h [24]: 3.2 µM
AUC [25]: 387 µM·h

Nc1nc2c(ncn2[C@H]2CO[C@@H](CO)O2)c(=O)[nH]1
Cmax [26]: 50 µM

Nc1nc(=O)n([C@H]2CO[C@@H](CO)O2)cc1F
half-life [27]: 2.48 h
Vd [28]: 0.53 L/kg
bioavailability [29]: 38%
Cmax [26]: 34.4 µM
AUC (Rhesus monkey [30]): 197 µM·h
Vd [31]: 0.53 L/kg

Nc1nc(N)c2ncn([C@H]3CO[C@@H](CO)O3)c2n1 [AMDOXOVIR]
bioavailability [29]: 30%

Cc1cn([C@H]2C=C[C@@H](CO)O2)c(=O)[nH]c1=O [STAVUDINE]
bioavailability [32]: 100%
bioavailability [33]: 83%
half-life [27]: 0.8 h
bioavailability [34]: 25%
bioavailability [35]: 100%
dose excreted at 720 h [36]: < 50%

Cc1cn([C@H]2C[C@H](N=[N+]=[N-])[C@@H](CO)O2)c(=O)[nH]c1=O [ZIDOVUDINE]
half-life [27]: 0.8 h
bioavailability [34]: 90%
